Columns and labels:
[1] = system: Plasmodium falciparum; assay: Antimalarial activity in Plasmodium falciparum Indochina W2; type: functional, organism-based
Method in brief: (§1)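 P. falciparum clones in human erythrocytes at 0.2% parasitemia and 1% hematocrit, in RPMI-1640 without folate or PABA plus 10% heat-inactivated human plasma. Compounds were diluted 2-fold 11 times ([…] range). Incubation was at 37 °C under 5% CO2/5% O2/90% N2, with [3H]hypoxanthine added at 42 h and 24 h further (66 h total). Cells were freeze-lysed, harvested and scintillation-counted; IC50 by nonlinear logistic dose-response fit.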

[2] = Antiproliferative activity in Fem-X of Human melanoma; type: functional
Method in brief: (§2)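 Cells were maintained as monolayers at 37 °C, 5% CO2, in RPMI-1640 with 10% heat-inactivated FBS, 25 mM Hepes, pH 7.2. They were seeded at 2000 cells/well in triplicate, and five concentrations were added 20 h later from 8 mM DMSO stocks; DMSO-only controls. MTT was added at 72 h for 4 h, then SDS/HCl, with OD570 read the next day. Blank-corrected survival vs control; IC50 = 50% survival inhibition.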

[3] = system: HeLa; assay: Antiproliferative activity in HeLa cells of Human cervix carcinoma; type: functional, cell-based; method in brief: as §2
[4] = system: Plasmodium falciparum; assay: Antimalarial activity against Plasmodium falciparum African D6; type: functional, organism-based; method in brief: as §1
[5] = system: CCRF-CEM; assay: Antiproliferative activity as Growth inhibition in CCRF-CEM Leukemia cell line; type: functional; conditions: Homo sapiens
Method in brief: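 NCI 60-cell-line screen: 48-h continuous drug exposure, growth measured by sulforhodamine B protein assay. GI50 is the interpolated concentration giving +50 percentage growth.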

[6] = Cytotoxic activity against phytohemagglutininin (PHA)-stimulated peripheral blood mononuclear cells (PBMC) inhibition; type: functional; conditions: Homo sapiens; read-out: Cytotoxicity IC50
Method in brief: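 PBMC were isolated from heparinized blood of three healthy volunteers by density-gradient centrifugation and seeded at 100 000 cells/well in RPMI-based medium. Stimulated cultures received PHA at 5 µg/mL final; non-stimulated cultures received none. Compound dilutions were added 2 h later in triplicate, with medium-only controls. IC50 was determined for each donor.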

[7] = Selectivity, ratio of PHA-stimulated PBMC to D6 clone; type: functional
[8] = Selectivity, ratio of PHA-stimulated PBMC to PBMC; type: functional
[9] = system: Plasmodium falciparum; assay: Antimalarial activity in Plasmodium falciparum FCR3; type: functional, organism-based
[10] = system: FM3A; assay: Antiproliferative activity in Mouse mammary tumor FM3A; type: functional, cell-based

For `COC(=O)CCC(C)[C@H]1CC[C@H]2[C@@H]3[C@H](OC(C)=O)C[C@@H]4C[C@]5(CC[C@]4(C)[C@H]3C[C@H](OC(C)=O)[C@]12C)OO[C@]1(CC[C@@]2(C)[C@H](C[C@@H](OC(C)=O)[C@@H]3[C@@H]2C[C@H](OC(C)=O)[C@]2(C)[C@@H](C(C)CCC(=O)OC)CC[C@@H]32)C1)OO5` (some centres not stated), the IC50 [1] was > 96 nM, the IC50 [2] was 19.5 µM and the IC50 ([3]; Homo sapiens, HeLa) was 20.5 µM. The IC50 [4] was > 96 nM.

`CC(=O)O[C@H]1C[C@H]2[C@@H]([C@H](OC(C)=O)C[C@@H]3C[C@]4(CC[C@@]32C)OO[C@]2(CC[C@@]3(C)[C@H](C[C@@H](OC(C)=O)[C@@H]5[C@@H]3C[C@H](OC(C)=O)[C@]3(C)[C@@H](C(C)CCC(N)=O)CC[C@@H]53)C2)OO4)[C@@H]2CC[C@H](C(C)CCC(N)=O)[C@@]12C` (some centres not stated) gave an IC50 [1] of 59.4 nM, an IC50 [2] of 6.2 µM and an IC50 ([3]; Homo sapiens, HeLa) of 6 µM. The IC50 [4] was 129 nM.

For `CCCNC(=O)CCC(C)[C@H]1CC[C@H]2[C@@H]3[C@H](OC(C)=O)C[C@@H]4C[C@]5(CC[C@]4(C)[C@H]3C[C@H](OC(C)=O)[C@]12C)OO[C@]1(CC[C@@]2(C)[C@H](C[C@@H](OC(C)=O)[C@@H]3[C@@H]2C[C@H](OC(C)=O)[C@]2(C)[C@@H](C(C)CCC(=O)NCCC)CC[C@@H]32)C1)OO5` (some centres not stated), the IC50 [1] was 30.1 nM, the GI50 [5] was 100 nM and the CC50 [6] was 251 µM. The Ratio [7] was 12500, the IC50 [2] was 94 µM and the IC50 ([3]; Homo sapiens, HeLa) was 0.166 µM. For the same molecule, the IC50 [4] was 20.1 nM and the Ratio [8] was >15900.

Work on `CC(=O)O[C@H]1C[C@H]2[C@@H]([C@H](OC(C)=O)C[C@@H]3C[C@]4(CC[C@@]32C)OO[C@@]2(CC[C@@]3(C)[C@H](C[C@@H](OC(C)=O)[C@@H]5[C@@H]3C[C@H](OC(C)=O)[C@]3(C)[C@@H](C(C)CCC(N)=O)CC[C@@H]53)C2)OO4)[C@@H]2CC[C@H](C(C)CCC(N)=O)[C@@]12C` (some centres not stated) yielded an IC50 [1] of 18.8 nM, a GI50 [5] of 970 nM and an IC50 [2] of 3.1 µM. It also gave an IC50 ([3]; Homo sapiens, HeLa) of 3.7 µM and an IC50 [4] of 23.7 nM.

With `CC(=O)O[C@H]1C[C@H]2[C@@H]([C@H](OC(C)=O)C[C@@H]3C[C@]4(CC[C@@]32C)OO[C@]2(CC[C@@]3(C)[C@H](C[C@@H](OC(C)=O)[C@@H]5[C@@H]3C[C@H](OC(C)=O)[C@]3(C)[C@@H](C(C)CCC(=O)O)CC[C@@H]53)C2)OO4)[C@@H]2CC[C@H](C(C)CCC(=O)O)[C@@]12C` (some centres not stated) the IC50 [1] was > 99 nM, the IC50 [2] was 0.0076 µM and the IC50 ([3]; Homo sapiens, HeLa) was 0.0092 µM. The IC50 [4] was > 99 nM.

`CCCNC(=O)CCC(C)[C@H]1CC[C@H]2[C@@H]3[C@H](OC(C)=O)C[C@@H]4C[C@]5(CC[C@]4(C)[C@H]3C[C@H](OC(C)=O)[C@]12C)OO[C@@]1(CC[C@@]2(C)[C@H](C[C@@H](OC(C)=O)[C@@H]3[C@@H]2C[C@H](OC(C)=O)[C@]2(C)[C@@H](C(C)CCC(=O)NCCC)CC[C@@H]32)C1)OO5` (some centres not stated) showed an IC50 [1] of 60.4 nM, a CC50 [6] of 96 µM and a Ratio [7] of 10333. For the same molecule, the IC50 [2] was 23 µM, the IC50 ([3]; Homo sapiens, HeLa) was 33 µM and the IC50 [4] was 9.29 nM. For the same molecule, the Ratio [8] was >10700.

For `CC(=O)O[C@H]1C[C@H]2[C@@H]([C@H](OC(C)=O)C[C@@H]3C[C@]4(CC[C@@]32C)OO[C@@]2(CC[C@@]3(C)[C@H](C[C@@H](OC(C)=O)[C@@H]5[C@@H]3C[C@H](OC(C)=O)[C@]3(C)[C@@H](C(C)CCC(=O)O)CC[C@@H]53)C2)OO4)[C@@H]2CC[C@H](C(C)CCC(=O)O)[C@@]12C` (some centres not stated), the IC50 [1] was > 99 nM, the GI50 [5] was 1.2 nM and the IC50 [2] was 0.0042 µM. For the same molecule, the IC50 ([3]; Homo sapiens, HeLa) was 0.0052 µM and the IC50 [4] was > 99 nM.

With CISPLATIN the IC50 ([3]; hela) was 0.0035 µM.

For `COC(=O)CCC(C)[C@H]1CC[C@H]2[C@@H]3[C@H](OC(C)=O)C[C@@H]4C[C@]5(CC[C@]4(C)[C@H]3C[C@H](OC(C)=O)[C@]12C)OO[C@@]1(CC[C@@]2(C)[C@H](C[C@@H](OC(C)=O)[C@@H]3[C@@H]2C[C@H](OC(C)=O)[C@]2(C)[C@@H](C(C)CCC(=O)OC)CC[C@@H]32)C1)OO5` (some centres not stated), the IC50 [1] was > 96 nM, the GI50 [5] was 14800 nM and the IC50 [2] was > 29 µM. For the same molecule, the IC50 ([3]; Homo sapiens, HeLa) was > 29 µM and the IC50 [4] was > 96 nM.

Work on `C[C@@H]1CC[C@H]2[C@@H](C)C(=O)O[C@@H]3O[C@@]4(C)CC[C@@H]1[C@]32OO4` [ARTEMISININ] yielded an IC50 [1] of 7.3 nM, an EC50 [9] of 7.8 nM and an IC50 [4] of 8.6 nM. The EC50 [10] was 10 µM.

Source: ChEMBL document CHEMBL1133629, “Cholic acid derivatives as 1,2,4,5-tetraoxane carriers: structure and antimalarial and antiproliferative activity” (J Med Chem, 2000)
